One block for each molecule: values may come before it.
Experiments:
Adenosine receptor A1 [1] = molecular target: T1, Adenosine receptor A1 (Homo sapiens, UniProt P30542); experiment: Displacement of [3H]DPCPX from human Adenosine A1 receptor expressed in CHO cells; range 379-535; format: cell-based
T1 sequence (P30542 whole entry): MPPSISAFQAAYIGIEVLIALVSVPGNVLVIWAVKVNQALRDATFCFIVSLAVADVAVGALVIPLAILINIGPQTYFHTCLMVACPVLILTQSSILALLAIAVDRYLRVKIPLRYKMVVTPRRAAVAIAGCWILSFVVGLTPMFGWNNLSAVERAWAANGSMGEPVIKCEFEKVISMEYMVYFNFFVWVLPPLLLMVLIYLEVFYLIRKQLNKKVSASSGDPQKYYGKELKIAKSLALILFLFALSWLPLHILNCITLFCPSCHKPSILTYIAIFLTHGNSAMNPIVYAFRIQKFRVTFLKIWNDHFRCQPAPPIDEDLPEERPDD
In short: (§1)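 Human recombinant A1 receptor in CHO cell membranes, resuspended in 50 mM Tris HCl pH 7.4. Displacement run 120 min at 25 °C with 1 nM [3H]DPCPX, 50 µg protein per assay, and at least six to eight test concentrations. Nonspecific binding defined with CHA. Bound and free separated on glass-fiber filters; filter radioactivity counted. n = 3-6.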

Adenosine receptor A3 [2] = molecular target: T2, Adenosine receptor A3 (Homo sapiens, UniProt P0DMS8); experiment: Inhibition of IB-MECA agonist-mediated cAMP production in CHO cell membranes expressing human Adenosine A3 receptor; range 3.0-10.8; format: functional, cell-based
T2 sequence (P0DMS8 whole entry): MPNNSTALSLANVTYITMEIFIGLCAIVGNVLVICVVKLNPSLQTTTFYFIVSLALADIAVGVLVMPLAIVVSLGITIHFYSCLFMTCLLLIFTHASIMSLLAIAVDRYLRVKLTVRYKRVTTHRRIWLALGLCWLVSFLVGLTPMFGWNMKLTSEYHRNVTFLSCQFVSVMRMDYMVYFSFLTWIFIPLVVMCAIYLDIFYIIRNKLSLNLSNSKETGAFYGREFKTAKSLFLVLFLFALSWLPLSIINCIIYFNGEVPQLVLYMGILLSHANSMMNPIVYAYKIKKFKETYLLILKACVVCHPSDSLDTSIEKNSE

Adenosine receptor A3 [3] = molecular target: T2, Adenosine receptor A3; experiment: Displacement of [3H]MRE3008-F20 from human Adenosine A3 receptor expressed in HEK cells; range 0.59-0.83; format: cell-based, HEK293
Adenosine receptor A2a [4] = molecular target: T3, Adenosine receptor A2a (Homo sapiens, UniProt P29274); experiment: Displacement of [3H]SCH-58261 from human Adenosine A2A receptor expressed in HEK293 cells; range 146-220; format: cell-based
Adenosine receptor A2b [5] = molecular target: T4, Adenosine receptor A2b (Homo sapiens, UniProt P29275); experiment: Displacement of [3H]DPCPX from human Adenosine A2B receptor expressed in HEK293 cells; range 187-265; format: cell-based
T4 sequence (P29275 whole entry): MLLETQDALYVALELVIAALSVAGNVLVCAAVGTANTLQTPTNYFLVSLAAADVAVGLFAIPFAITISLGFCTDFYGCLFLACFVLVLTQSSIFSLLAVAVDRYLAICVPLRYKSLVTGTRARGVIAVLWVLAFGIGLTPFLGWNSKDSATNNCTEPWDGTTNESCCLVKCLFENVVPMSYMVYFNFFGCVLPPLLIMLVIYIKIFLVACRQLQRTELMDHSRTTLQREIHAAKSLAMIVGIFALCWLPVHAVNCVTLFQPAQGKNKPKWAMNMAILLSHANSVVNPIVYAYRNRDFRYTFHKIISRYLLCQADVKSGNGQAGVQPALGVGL
In short: (§2)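 Membranes from HEK-293 cells with human recombinant A2B receptor. Incubation 60 min at 25 °C in 50 mM Tris HCl, 10 mM MgCl2, 1 mM EDTA, 0.1 mM benzamidine, pH 7.4, with 2 IU/mL adenosine deaminase and 40 nM [3H]DPCPX. At least six to eight test concentrations. Nonspecific binding defined with NECA. n = 3-6.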

[6] = molecular target: Adenosine receptors; A2b & A3 (Homo sapiens) (UniProt P29275+P0DMS8); experiment: Selectivity ratio (h2B/hA3); format: protein assay
[7] = molecular target: Adenosine receptors; A1 & A3 (Homo sapiens) (UniProt P30542+P0DMS8); experiment: Selectivity ratio (hA1/hA3); format: protein assay
Adenosine receptor A1 [8] = molecular target: T1, Adenosine receptor A1; experiment: Displacement of [3H]DPCPX from human Adenosine A1 receptor expressed in CHO cells; range 601-888; format: cell-based; in short: as §1
Adenosine receptor A2a [9] = molecular target: T3, Adenosine receptor A2a; experiment: Displacement of [3H]SCH-58261 from human Adenosine A2A receptor expressed in HEK293 cells; range 93-130; format: cell-based
Adenosine receptor A3 [10] = molecular target: T2, Adenosine receptor A3; experiment: Inhibition of IB-MECA agonist-mediated cAMP production in CHO cell membranes expressing human Adenosine A3 receptor; range 2.7-7.8; format: functional, cell-based
Adenosine receptor A2b [11] = molecular target: T4, Adenosine receptor A2b; experiment: Displacement of [3H]DPCPX from human Adenosine A2B receptor expressed in HEK293 cells; range 244-373; format: cell-based
In short: (§3)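 HEK-293 membranes expressing the human receptor were incubated 60 min at 25 °C. Six to eight test concentrations were used. Nonspecific binding was set with NECA. n = 3-6.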

Adenosine receptor A3 [12] = molecular target: T2, Adenosine receptor A3; experiment: biochemical
Adenosine receptor A1 [13] = molecular target: T1, Adenosine receptor A1; experiment: Displacement of [3H]DPCPX from human Adenosine A1 receptor expressed in CHO cells; range 598-838; format: cell-based
Adenosine receptor A2a [14] = molecular target: T3, Adenosine receptor A2a; experiment: Displacement of [3H]SCH-58261 from human Adenosine A2A receptor expressed in HEK293 cells; range 402-608; format: cell-based
Adenosine receptor A2b [15] = molecular target: T4, Adenosine receptor A2b; experiment: Displacement of [3H]DPCPX from human Adenosine A2B receptor expressed in HEK293 cells; range 26-45; format: cell-based; in short: as §2
Adenosine receptor A3 [16] = molecular target: T2, Adenosine receptor A3; experiment: biochemical; remark: listed apart in the source
Adenosine receptor A1 [17] = molecular target: T1, Adenosine receptor A1; experiment: Displacement of [3H]DPCPX from human Adenosine A1 receptor expressed in CHO cells; range 358-468; format: cell-based
Adenosine receptor A2b [18] = molecular target: T4, Adenosine receptor A2b; experiment: Displacement of [3H]DPCPX from human Adenosine A2B receptor expressed in HEK293 cells; range 43-58; format: cell-based; in short: as §3
Adenosine receptor A2a [19] = molecular target: T3, Adenosine receptor A2a; experiment: Displacement of [3H]SCH-58261 from human Adenosine A2A receptor expressed in HEK293 cells; range 102-215; format: cell-based
Adenosine receptor A3 [20] = molecular target: T2, Adenosine receptor A3; experiment: Displacement of [3H]MRE3008-F20 from human Adenosine A3 receptor expressed in HEK cells; range 0.12-0.37; format: cell-based, HEK293
Adenosine receptor A2b [21] = molecular target: T4, Adenosine receptor A2b; experiment: Displacement of [3H]DPCPX from human Adenosine A2B receptor expressed in HEK293 cells; range 127-203; format: cell-based; in short: as §3
Adenosine receptor A1 [22] = molecular target: T1, Adenosine receptor A1; experiment: Displacement of [3H]DPCPX from human Adenosine A1 receptor expressed in CHO cells; range 210-376; format: cell-based
Adenosine receptor A2a [23] = molecular target: T3, Adenosine receptor A2a; experiment: Displacement of [3H]SCH-58261 from human Adenosine A2A receptor expressed in HEK293 cells; range 18-33; format: cell-based
Adenosine receptor A3 [24] = molecular target: T2, Adenosine receptor A3; experiment: biochemical; remark: listed apart in the source
Adenosine receptor A1 [25] = molecular target: T1, Adenosine receptor A1; experiment: Displacement of [3H]DPCPX from human Adenosine A1 receptor expressed in CHO cells; range 330-486; format: cell-based
Adenosine receptor A2b [26] = molecular target: T4, Adenosine receptor A2b; experiment: Displacement of [3H]DPCPX from human Adenosine A2B receptor expressed in HEK293 cells; range 68-105; format: cell-based; in short: as §2
Adenosine receptor A2a [27] = molecular target: T3, Adenosine receptor A2a; experiment: Displacement of [3H]SCH-58261 from human Adenosine A2A receptor expressed in HEK293 cells; range 134-190; format: cell-based
Adenosine receptor A3 [28] = molecular target: T2, Adenosine receptor A3; experiment: biochemical; remark: listed apart in the source

T3 sequence (P29274 whole entry): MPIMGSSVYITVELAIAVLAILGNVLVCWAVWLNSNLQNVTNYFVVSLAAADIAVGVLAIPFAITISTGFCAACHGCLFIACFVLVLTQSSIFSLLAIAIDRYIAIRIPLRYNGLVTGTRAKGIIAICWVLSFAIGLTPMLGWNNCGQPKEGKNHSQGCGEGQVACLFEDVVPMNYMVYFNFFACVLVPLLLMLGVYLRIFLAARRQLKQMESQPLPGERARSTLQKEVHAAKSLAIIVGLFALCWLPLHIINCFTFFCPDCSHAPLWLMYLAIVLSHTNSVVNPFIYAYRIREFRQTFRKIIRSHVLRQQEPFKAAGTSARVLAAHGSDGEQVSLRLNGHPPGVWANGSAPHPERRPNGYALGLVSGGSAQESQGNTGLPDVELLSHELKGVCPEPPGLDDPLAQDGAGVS

Ki (Adenosine receptor A1 [1]): 450 nM | IC50 (Adenosine receptor A3 [2]): 5.6 nM | Ki (Adenosine receptor A3 [3]): 0.7 nM | Ki (Adenosine receptor A2a [4]): 180 nM | Ki (Adenosine receptor A2b [5]): 223 nM | Ratio [6]: 319 | Ratio [7]: 643
SMILES: COc1ccccc1NC(=O)Nc1nc2nn(C)cc2c2nc(-c3ccco3)nn12

Ki (Adenosine receptor A1 [8]): 731 nM | Ki (Adenosine receptor A2a [9]): 110 nM | IC50 (Adenosine receptor A3 [10]): 4.6 nM | Ratio [6]: 974 | Ratio [7]: 2360 | Ki (Adenosine receptor A2b [11]): 302 nM | Ki (Adenosine receptor A3 [12]): 0.31 nM
SMILES: Cc1ccc(NC(=O)Nc2nc3nn(C)cc3c3nc(-c4ccco4)nn23)cc1

Ki (Adenosine receptor A1 [13]): 708 nM | Ki (Adenosine receptor A2a [14]): 495 nM | Ki (Adenosine receptor A2b [15]): 34 nM | Ratio [6]: 9.19 | Ratio [7]: 191 | Ki (Adenosine receptor A3 [16]): 3.7 nM
SMILES: CCCCn1cc2c(nc(NC(=O)Nc3ccc(Cl)c(Cl)c3)n3nc(-c4ccco4)nc23)n1

Ki (Adenosine receptor A1 [17]): 409 nM | Ki (Adenosine receptor A2b [18]): 50 nM | Ki (Adenosine receptor A2a [19]): 148 nM | Ki (Adenosine receptor A3 [20]): 0.21 nM | Ratio [6]: 238 | Ratio [7]: 1950
SMILES: CCCCn1cc2c(nc(NC(=O)Nc3ccccc3)n3nc(-c4ccco4)nc23)n1

Ki (Adenosine receptor A2b [21]): 161 nM | Ki (Adenosine receptor A1 [22]): 281 nM | Ki (Adenosine receptor A2a [23]): 24 nM | Ratio [6]: 767 | Ratio [7]: 1340 | Ki (Adenosine receptor A3 [24]): 0.21 nM
SMILES: CCCCn1cc2c(nc(NC(=O)Nc3ccc(C)cc3)n3nc(-c4ccco4)nc23)n1

Ki (Adenosine receptor A1 [25]): 400 nM | Ki (Adenosine receptor A2b [26]): 85 nM | Ki (Adenosine receptor A2a [27]): 160 nM | Ratio [6]: 425 | Ratio [7]: 2000 | Ki (Adenosine receptor A3 [28]): 0.2 nM
SMILES: CCn1cc2c(nc(NC(=O)Nc3ccc(Cl)cc3)n3nc(-c4ccco4)nc23)n1
